Measured values reported in the M2OR odorant receptor database.

Tests used:
Settings in all cases: stereoisomer not certain
OR10H4 (Homo sapiens) = target: T1, OR10H4 (Homo sapiens) (UniProt Q8NGA5)
T1 sequence (whole entry): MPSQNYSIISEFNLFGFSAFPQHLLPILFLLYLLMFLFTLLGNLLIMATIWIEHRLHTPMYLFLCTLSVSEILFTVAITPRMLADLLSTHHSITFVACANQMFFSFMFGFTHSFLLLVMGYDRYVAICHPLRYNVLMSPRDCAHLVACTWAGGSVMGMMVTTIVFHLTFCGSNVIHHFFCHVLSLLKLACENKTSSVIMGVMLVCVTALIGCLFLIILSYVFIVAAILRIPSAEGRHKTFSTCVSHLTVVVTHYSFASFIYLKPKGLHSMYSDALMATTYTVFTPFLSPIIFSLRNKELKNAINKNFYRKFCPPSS
Outline: (§1)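 Transient luciferase assays in mammalian cell lines were common, though methods varied by source. The values come from published papers and their supplementary material, with extra details from the original authors when needed. Responsive refers to a measured signal the original authors judged statistically different from baseline, and non-responsive (inactive) to the remainder.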

OR10H5 (Homo sapiens) = target: T2, OR10H5 (Homo sapiens) (UniProt Q8NGA6)
T2 sequence (whole entry): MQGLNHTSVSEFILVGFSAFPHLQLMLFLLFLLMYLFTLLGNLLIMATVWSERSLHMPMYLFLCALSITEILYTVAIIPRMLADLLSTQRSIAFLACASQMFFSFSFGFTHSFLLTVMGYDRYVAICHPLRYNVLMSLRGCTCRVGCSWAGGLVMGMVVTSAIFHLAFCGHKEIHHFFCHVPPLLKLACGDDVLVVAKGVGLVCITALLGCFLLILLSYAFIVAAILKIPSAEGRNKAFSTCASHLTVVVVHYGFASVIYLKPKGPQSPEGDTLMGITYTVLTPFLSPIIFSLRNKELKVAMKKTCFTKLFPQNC
Outline: as §1

OR10J1 (Homo sapiens) = target: T3, OR10J1 (Homo sapiens) (UniProt P30954)
T3 sequence (whole entry): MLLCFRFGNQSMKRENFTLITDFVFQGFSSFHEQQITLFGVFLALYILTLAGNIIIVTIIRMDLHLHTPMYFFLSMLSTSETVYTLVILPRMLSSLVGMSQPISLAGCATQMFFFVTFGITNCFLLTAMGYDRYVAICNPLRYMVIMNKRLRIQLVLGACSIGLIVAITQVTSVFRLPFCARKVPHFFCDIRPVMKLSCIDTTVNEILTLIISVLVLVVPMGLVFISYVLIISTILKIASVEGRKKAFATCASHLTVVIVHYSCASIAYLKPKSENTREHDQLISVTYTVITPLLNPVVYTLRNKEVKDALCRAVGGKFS
Outline: as §1

OR10J3 (Homo sapiens) = target: T4, OR10J3 (Homo sapiens) (UniProt Q5JRS4)
T4 sequence (whole entry): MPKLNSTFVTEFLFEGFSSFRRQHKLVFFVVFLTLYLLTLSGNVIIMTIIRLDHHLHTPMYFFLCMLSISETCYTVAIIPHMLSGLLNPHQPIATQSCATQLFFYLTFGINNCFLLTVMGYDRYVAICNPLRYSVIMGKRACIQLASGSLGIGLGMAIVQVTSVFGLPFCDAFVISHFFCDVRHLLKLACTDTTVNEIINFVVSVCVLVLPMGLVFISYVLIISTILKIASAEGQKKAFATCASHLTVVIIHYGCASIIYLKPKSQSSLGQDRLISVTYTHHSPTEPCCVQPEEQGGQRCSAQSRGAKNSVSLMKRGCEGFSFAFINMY
Outline: as §1

OR10J5 (Homo sapiens) = target: T5, OR10J5 (Homo sapiens) (UniProt Q8NHC4)
T5 sequence (whole entry): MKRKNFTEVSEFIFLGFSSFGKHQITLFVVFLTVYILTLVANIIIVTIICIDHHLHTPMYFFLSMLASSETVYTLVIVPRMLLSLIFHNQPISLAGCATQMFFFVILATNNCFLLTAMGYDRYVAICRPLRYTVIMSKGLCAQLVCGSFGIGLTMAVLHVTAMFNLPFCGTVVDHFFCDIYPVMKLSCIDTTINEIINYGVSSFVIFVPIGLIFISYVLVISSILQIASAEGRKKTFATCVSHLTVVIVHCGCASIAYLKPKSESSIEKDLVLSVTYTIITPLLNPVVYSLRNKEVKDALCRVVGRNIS
Outline: as §1

OR10K1 (Homo sapiens) = target: T6, OR10K1 (Homo sapiens) (UniProt Q8NGX5)
T6 sequence (whole entry): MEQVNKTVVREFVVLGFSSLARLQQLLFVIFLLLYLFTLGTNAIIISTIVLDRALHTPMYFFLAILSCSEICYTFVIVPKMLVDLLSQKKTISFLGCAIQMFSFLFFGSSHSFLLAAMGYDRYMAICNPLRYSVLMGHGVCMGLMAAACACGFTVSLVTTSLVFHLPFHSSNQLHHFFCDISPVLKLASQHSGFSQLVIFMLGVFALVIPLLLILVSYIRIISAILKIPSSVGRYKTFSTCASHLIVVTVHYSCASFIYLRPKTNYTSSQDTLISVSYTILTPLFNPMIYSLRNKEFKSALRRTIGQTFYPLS
Outline: as §1

OR10P1 (Homo sapiens) = target: T7, OR10P1 (Homo sapiens) (UniProt Q8NGE3)
T7 sequence (whole entry): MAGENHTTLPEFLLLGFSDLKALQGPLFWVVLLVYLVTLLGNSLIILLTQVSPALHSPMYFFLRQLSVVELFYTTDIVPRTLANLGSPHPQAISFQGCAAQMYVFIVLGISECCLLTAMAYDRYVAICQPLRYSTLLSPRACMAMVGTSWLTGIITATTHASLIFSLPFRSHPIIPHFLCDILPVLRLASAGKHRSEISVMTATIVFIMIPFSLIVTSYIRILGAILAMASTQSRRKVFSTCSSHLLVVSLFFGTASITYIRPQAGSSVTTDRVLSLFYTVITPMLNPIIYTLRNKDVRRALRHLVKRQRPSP
Outline: as §1

OR10Q1 (Homo sapiens) = target: T8, OR10Q1 (Homo sapiens) (UniProt Q8NGQ4)
T8 sequence (whole entry): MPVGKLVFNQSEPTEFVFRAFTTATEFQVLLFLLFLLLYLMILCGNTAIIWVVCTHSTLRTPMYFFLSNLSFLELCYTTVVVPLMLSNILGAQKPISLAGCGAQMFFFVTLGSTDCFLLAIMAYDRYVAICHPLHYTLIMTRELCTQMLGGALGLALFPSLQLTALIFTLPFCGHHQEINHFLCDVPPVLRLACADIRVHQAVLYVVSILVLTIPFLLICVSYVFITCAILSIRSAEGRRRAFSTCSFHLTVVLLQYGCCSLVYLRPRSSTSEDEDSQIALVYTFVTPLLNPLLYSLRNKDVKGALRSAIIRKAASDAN
Outline: as §1

OR10R2 (Homo sapiens) = target: T9, OR10R2 (Homo sapiens) (UniProt Q8NGX6)
T9 sequence (whole entry): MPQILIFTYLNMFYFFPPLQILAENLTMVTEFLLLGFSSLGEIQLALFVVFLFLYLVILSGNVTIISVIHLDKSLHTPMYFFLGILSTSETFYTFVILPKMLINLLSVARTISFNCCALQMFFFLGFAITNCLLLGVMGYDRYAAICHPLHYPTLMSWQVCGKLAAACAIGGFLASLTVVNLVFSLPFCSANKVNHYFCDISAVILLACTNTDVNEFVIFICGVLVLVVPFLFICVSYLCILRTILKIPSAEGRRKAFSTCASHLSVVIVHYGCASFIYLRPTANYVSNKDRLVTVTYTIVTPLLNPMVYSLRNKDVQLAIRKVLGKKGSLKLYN
Outline: as §1

OR10S1 (Homo sapiens) = target: T10, OR10S1 (Homo sapiens) (UniProt Q8NGN2)
T10 sequence (whole entry): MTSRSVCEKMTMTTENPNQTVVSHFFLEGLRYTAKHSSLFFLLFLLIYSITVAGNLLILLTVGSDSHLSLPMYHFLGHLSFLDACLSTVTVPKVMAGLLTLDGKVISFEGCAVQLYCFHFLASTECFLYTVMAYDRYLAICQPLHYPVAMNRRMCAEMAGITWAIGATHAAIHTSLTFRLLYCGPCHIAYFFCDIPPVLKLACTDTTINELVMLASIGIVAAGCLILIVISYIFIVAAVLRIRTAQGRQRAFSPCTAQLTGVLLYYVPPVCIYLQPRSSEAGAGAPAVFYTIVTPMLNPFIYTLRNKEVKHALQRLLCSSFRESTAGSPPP
Outline: as §1

OR10T2 (Homo sapiens) = target: T11, OR10T2 (Homo sapiens) (UniProt Q8NGX3)
T11 sequence (whole entry): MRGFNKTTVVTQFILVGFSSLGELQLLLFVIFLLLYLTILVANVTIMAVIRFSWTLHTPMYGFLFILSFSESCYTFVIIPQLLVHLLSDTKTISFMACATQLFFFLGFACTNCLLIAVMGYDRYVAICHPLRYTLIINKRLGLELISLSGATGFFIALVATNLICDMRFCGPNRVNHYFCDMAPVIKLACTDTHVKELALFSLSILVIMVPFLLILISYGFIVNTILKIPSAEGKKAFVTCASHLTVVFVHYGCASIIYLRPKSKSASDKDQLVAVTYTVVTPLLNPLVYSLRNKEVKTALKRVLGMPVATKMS
Outline: as §1

OR10V1 (Homo sapiens) = target: T12, OR10V1 (Homo sapiens) (UniProt Q8NGI7)
T12 sequence (whole entry): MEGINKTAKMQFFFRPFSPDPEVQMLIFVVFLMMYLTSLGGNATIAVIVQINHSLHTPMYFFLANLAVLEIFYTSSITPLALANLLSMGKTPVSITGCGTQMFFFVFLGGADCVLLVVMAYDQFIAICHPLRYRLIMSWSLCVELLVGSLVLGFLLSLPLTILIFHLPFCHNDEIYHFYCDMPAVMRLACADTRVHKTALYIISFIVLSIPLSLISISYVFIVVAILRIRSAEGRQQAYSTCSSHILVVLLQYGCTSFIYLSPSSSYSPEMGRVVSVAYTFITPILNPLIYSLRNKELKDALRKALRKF
Outline: as §1

OR10W1 (Homo sapiens) = target: T13, OR10W1 (Homo sapiens) (UniProt Q8NGF6)
T13 sequence (whole entry): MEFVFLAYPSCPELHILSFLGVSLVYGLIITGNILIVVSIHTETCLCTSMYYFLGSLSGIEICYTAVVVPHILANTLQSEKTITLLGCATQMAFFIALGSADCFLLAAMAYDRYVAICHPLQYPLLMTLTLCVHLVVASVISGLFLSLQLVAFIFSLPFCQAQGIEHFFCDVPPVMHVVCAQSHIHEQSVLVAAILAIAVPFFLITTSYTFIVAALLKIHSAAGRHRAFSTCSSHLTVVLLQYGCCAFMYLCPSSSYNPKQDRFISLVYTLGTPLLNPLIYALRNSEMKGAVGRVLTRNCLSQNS
Outline: as §1

OR10X1 (Homo sapiens) = target: T14, OR10X1 (Homo sapiens) (UniProt Q8NGY0)
T14 sequence (whole entry): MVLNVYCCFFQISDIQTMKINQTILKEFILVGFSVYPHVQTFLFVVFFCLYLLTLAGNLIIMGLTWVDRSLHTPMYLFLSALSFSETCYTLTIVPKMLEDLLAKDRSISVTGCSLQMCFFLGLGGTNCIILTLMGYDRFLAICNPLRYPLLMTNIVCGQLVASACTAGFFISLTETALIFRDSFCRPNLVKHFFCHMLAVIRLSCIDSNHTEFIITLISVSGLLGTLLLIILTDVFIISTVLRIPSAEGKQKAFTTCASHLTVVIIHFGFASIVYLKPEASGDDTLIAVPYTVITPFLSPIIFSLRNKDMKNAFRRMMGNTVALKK
Outline: as §1

OR10Z1 (Homo sapiens) = target: T15, OR10Z1 (Homo sapiens) (UniProt Q8NGY1)
T15 sequence (whole entry): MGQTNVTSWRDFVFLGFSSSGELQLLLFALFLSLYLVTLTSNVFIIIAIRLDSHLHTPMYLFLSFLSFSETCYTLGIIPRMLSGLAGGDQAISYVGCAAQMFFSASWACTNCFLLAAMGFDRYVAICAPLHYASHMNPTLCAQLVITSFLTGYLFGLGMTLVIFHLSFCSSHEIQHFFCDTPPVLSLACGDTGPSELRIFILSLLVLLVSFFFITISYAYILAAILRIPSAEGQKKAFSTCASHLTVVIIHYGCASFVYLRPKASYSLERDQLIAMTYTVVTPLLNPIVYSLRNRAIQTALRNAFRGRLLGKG
Outline: as §1

OR11A1 (Homo sapiens) = target: T16, OR11A1 (Homo sapiens) (UniProt Q9GZK7)
T16 sequence (whole entry): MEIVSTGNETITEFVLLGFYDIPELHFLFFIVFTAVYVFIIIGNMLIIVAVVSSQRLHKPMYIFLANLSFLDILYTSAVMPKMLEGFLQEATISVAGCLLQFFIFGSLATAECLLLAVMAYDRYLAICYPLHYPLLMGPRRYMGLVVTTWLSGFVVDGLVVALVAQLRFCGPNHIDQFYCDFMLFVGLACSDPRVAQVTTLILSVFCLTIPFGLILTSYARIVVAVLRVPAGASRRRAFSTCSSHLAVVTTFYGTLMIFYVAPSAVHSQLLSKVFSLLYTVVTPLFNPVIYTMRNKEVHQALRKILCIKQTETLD
Outline: as §1

OR11G2 (Homo sapiens) = target: T17, OR11G2 (Homo sapiens) (UniProt Q8NGC1)
T17 sequence (whole entry): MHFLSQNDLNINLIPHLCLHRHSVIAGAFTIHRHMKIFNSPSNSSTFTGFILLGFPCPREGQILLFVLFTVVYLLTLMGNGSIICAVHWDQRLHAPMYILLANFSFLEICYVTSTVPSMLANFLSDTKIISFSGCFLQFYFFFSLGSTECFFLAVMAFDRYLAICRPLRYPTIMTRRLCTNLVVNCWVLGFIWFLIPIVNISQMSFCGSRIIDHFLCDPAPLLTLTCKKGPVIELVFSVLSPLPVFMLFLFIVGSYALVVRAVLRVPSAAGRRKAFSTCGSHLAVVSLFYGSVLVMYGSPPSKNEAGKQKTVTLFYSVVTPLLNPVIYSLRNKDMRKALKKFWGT
Outline: as §1

OR11H1 (Homo sapiens) = target: T18, OR11H1 (Homo sapiens) (UniProt Q8NG94)
T18 sequence (whole entry): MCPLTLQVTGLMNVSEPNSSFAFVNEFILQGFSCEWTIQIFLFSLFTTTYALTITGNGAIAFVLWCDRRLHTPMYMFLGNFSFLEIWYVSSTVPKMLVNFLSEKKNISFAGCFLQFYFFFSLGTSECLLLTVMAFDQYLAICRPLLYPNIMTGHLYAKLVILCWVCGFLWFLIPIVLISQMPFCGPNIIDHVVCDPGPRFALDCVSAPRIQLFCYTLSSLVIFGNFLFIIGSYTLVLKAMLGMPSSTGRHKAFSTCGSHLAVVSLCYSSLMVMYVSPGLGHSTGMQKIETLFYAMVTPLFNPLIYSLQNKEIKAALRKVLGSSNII
Outline: as §1

Measured: odorant receptor agonist call;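 further: active if original authors judged signal statistically different from baseline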

CCCC(S)CCOC(C)=O (stereo not drawn)
inactive: all assays above

Cc1cnc(C)c(C)n1
inactive: all assays above

CCCCCCCCO
inactive: OR10J5 (Homo sapiens)

CCCC(=O)C(C)=O
inactive: OR10J5 (Homo sapiens)
